Assay results taken from ChEMBL document CHEMBL5678799 (Biochem J, 2009).
The source made the active and inactive calls. The rule behind the calls is not given here.

How the values were obtained:
[1] = target: Ephrin type-B receptor 3 (Homo sapiens) (UniProt P54753); experiment: Inhibition of recombinant human N-terminal His6-tagged EPHB3 (561 to 998 residues) expressed in Escherichia coli assessed as remaining activity at 10 uM using Poly(Glu, Tyr) as substrate incubated for 30 mins in presence of [gamma-33P]ATP by filter binding method relative to control
How it was run: (§1)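 Panel assays were run for 30 min at 21 °C, within the linear range for time and enzyme. […] Results are percent activity remaining relative to compound-free control, averaged from triplicate ± S.D.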

[2] = target: Fibroblast growth factor receptor 1 (Homo sapiens) (UniProt P11362); experiment: Inhibition of recombinant human N-terminal His6-tagged FGFR1 (400 to 820 residues) expressed in baculovirus infected Sf21 cells assessed as remaining activity at 10 uM using Poly(Glu,Tyr) as substrate incubated for 30 mins in presence of [gamma-33P]ATP by filter binding method relative to control; how it was run: as §1
Sequence of Fibroblast growth factor receptor 1 (Homo sapiens) (P11362 22-822 limits assumed): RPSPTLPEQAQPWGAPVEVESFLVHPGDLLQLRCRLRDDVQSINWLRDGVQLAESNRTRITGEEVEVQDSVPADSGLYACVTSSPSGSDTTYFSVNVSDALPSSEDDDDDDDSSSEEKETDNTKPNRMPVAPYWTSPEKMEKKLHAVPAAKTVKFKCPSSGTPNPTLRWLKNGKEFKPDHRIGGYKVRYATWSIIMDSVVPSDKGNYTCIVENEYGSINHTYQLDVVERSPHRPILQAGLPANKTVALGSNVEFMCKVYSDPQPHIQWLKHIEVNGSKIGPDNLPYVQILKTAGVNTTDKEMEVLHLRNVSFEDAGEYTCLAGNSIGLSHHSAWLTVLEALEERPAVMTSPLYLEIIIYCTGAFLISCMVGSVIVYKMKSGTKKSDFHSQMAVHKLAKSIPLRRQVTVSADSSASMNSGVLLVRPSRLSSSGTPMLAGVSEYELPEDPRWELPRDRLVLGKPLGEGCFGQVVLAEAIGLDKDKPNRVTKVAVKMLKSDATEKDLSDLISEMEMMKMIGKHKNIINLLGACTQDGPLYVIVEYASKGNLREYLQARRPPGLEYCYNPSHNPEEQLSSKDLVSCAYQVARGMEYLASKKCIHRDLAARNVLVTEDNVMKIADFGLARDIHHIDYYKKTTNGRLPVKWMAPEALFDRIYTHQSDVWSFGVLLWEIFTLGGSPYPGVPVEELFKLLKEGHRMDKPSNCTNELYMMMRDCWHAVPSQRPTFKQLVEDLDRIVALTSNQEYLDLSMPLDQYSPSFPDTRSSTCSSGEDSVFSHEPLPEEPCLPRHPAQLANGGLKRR

[3] = target: Proto-oncogene tyrosine-protein kinase Src (Homo sapiens) (UniProt P12931); experiment: Inhibition of recombinant human N-terminal His6-tagged SRC (1 to 536 residues) expressed in baculovirus infected Sf21 cells assessed as remaining activity at 10 uM using KVEKIGEGTYGVVYK as substrate incubated for 30 mins in presence of [gamma-33P]ATP by filter binding assay relative to control
Sequence of Proto-oncogene tyrosine-protein kinase Src (Homo sapiens) (P12931 2-536 limits assumed): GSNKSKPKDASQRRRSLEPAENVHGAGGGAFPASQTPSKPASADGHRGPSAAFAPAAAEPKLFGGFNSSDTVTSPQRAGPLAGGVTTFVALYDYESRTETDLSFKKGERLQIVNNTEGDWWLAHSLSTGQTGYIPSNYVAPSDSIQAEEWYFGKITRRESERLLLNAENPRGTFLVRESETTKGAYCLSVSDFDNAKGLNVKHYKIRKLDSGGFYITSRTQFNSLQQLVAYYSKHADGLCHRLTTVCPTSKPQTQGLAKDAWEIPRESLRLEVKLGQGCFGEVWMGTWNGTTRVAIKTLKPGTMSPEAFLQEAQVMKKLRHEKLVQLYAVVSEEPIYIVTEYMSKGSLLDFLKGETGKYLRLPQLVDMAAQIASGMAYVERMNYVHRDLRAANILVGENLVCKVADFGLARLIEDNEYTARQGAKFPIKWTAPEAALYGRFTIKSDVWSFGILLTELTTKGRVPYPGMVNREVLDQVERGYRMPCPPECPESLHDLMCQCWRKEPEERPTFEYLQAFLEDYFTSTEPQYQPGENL

[4] = target: Mitogen-activated protein kinase 11 (Homo sapiens) (UniProt Q15759); experiment: Inhibition of recombinant human N-terminal GST-tagged P38beta (1 to 364 residues) expressed in Escherichia coli assessed as remaining activity at 10 uM using MBP as substrate incubated for 30 mins in presence of [gamma-33P]ATP by filter binding method relative to control; how it was run: as §1
[5] = target: Calcium/calmodulin-dependent protein kinase type 1 (Homo sapiens) (UniProt Q14012); experiment: Inhibition of recombinant human N-terminal GST-tagged CAMK1alpha (2 to 369 residues) expressed in Escherichia coli assessed as remaining activity at 1 uM using YLRRRLSDSNF as substrate incubated for 30 mins in presence of [gamma-33P]ATP by filter binding method relative to control
Sequence of Calcium/calmodulin-dependent protein kinase type 1 (Homo sapiens) (Q14012 whole entry, looked up, the tested form may be a part): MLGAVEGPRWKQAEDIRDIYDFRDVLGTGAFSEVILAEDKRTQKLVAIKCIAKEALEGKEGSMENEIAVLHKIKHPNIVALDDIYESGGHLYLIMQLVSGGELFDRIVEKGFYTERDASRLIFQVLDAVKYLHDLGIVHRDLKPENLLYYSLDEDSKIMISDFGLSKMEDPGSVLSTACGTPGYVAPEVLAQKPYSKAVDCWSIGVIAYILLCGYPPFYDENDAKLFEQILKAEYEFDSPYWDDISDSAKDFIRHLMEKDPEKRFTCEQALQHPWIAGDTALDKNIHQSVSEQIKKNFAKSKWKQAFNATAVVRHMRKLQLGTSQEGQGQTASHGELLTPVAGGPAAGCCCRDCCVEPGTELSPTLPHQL
How it was run: (§2)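 Run robotically for 30 min at 21 °C under linear conditions. Compound at 1 or 10 µM. Percentage activity remaining versus control without compound, triplicate mean ± S.D.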

[6] = target: Mitogen-activated protein kinase 14 (Homo sapiens) (UniProt Q16539); experiment: Inhibition of recombinant human N-terminal GST-tagged P38alpha (1 to 360 residues) expressed in Escherichia coli assessed as remaining activity at 10 uM using MBP as substrate incubated for 30 mins in presence of [gamma-33P]ATP by filter binding method relative to control
How it was run: (§3)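 Incubation was 30 min at room temperature (21 °C) under conditions linear with time and enzyme amount. Activity is reported as percent of control lacking compound, triplicate mean ± S.D.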

[7] = target: Serine/threonine-protein kinase PLK1 (Homo sapiens) (UniProt P53350); experiment: Inhibition of recombinant human N-terminal His6-tagged PLK1 (1 to 603 residues) expressed in baculovirus infected Sf21 cells assessed as remaining activity at 1 uM using ISDELMDATFADQEAKKK as substrate incubated for 30 mins in presence of [gamma-33P]ATP by filter binding method relative to control
Sequence of Serine/threonine-protein kinase PLK1 (Homo sapiens) (P53350 whole entry, the tested form may be a part): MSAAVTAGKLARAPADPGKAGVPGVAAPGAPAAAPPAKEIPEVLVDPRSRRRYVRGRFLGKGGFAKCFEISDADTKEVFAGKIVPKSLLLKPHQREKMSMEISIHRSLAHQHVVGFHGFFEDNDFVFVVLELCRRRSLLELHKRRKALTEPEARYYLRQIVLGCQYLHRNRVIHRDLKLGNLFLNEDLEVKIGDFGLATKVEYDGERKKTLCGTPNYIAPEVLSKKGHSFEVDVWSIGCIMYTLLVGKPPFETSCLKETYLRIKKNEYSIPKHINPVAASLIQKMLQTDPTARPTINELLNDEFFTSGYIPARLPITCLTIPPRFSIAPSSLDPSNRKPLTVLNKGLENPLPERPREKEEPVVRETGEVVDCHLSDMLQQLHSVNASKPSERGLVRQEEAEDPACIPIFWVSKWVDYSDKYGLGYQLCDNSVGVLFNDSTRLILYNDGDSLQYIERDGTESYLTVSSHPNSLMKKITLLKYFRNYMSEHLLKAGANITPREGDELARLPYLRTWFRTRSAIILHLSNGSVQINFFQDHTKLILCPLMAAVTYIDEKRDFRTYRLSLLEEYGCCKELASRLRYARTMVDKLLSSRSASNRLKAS
How it was run: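 Radiometric panel assay run robotically at 21 °C for 30 min, linear in time and enzyme. […] Activity is expressed as percentage of the compound-omitted control, averaged from triplicates ± S.D.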

[8] = target: Serine/threonine-protein kinase 3 (Homo sapiens) (UniProt Q13188); experiment: Inhibition of recombinant human N-terminal GST-tagged MST2 (2 to 491 residues) expressed in baculovirus infected Sf21 cells assessed as remaining activity at 10 uM using MBP as substrate incubated for 30 mins in presence of [gamma-33P]ATP by filter binding method relative to control; how it was run: as §1
Sequence of Serine/threonine-protein kinase 3 (Homo sapiens) (Q13188 whole entry, the tested form may be a part): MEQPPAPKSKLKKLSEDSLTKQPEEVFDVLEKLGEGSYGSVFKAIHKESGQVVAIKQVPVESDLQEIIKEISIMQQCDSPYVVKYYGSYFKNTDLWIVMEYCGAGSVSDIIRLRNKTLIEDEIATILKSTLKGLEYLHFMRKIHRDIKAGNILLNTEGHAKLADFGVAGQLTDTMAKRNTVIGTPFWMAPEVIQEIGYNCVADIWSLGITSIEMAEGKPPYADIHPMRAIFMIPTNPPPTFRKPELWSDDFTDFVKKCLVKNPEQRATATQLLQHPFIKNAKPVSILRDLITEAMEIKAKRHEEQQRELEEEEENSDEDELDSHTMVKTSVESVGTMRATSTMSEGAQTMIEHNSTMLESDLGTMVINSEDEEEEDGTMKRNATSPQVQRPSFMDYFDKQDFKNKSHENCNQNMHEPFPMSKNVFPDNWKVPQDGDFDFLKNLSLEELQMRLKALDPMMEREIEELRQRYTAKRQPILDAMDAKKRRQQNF

[9] = target: Phosphatidylinositol 3-kinase catalytic subunit type 3 (Homo sapiens) (UniProt Q8NEB9); experiment: Inhibition of VPS34 (unknown origin) assessed as remaining activity at 10 uM using phosphatidylinositol as substrate incubated for 60 mins in presence of ATP relative to control
[10] = target: Sphingosine kinase 2 (Homo sapiens) (UniProt Q9NRA0); experiment: Inhibition of SPHK2 (unknown origin) assessed as remaining activity at 1 uM using sphingosine as substrate incubated for 30 mins in presence of ATP relative to control
How it was run: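 SPHK2 reaction: 10 μM sphingosine, 1 μM ATP, 50 mM Tris/HCl pH 7.5, 200 mM KCl, 5 mM MgCl2, 1 mM EGTA, 1 mM DTT, 30 min at room temperature. Kinase-Glo Plus luminescence read-out. Percentage of control activity, triplicate.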

[11] = tested on: HEK293; experiment: Inhibition of PI3K in serum starved HEK293 cells expressing GST-tagged-AKT1 S473D mutant assessed as reduction in IGF1-stimulated AKT1 phosphorylation at Thr308 residue at 100 to 1000 nM incubated for 20 mins by immunoblot analysis; type: cell-based; details: Homo sapiens, dose 100-1000 nM
How it was run: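 HEK-293 cells transfected with wild-type or S473D GST–Akt1. At 24 h, serum-starved 16 h, pretreated 30 min with inhibitor, then stimulated with IGF-1 for 20 min. Lysates immunoblotted for Thr308 phosphorylation. Three separate experiments.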

[12] = target: Insulin receptor-related protein (Homo sapiens) (UniProt P14616); experiment: Inhibition of recombinant human N-terminal His6-tagged IRR (944 to 1236 residues) expressed in baculovirus infected Sf21 cells assessed as remaining activity at 1 uM using MBP as substrate incubated for 30 mins in presence of [gamma-33P]ATP by filter binding method relative to control
[13] = target: Ephrin type-A receptor 2 (Homo sapiens) (UniProt P29317); experiment: Inhibition of recombinant human N-terminal GST-tagged EPHA2 (591 to 976 residues) expressed in Escherichia coli assessed as remaining activity at 1 uM using Poly (Glu,Tyr) as substrate incubated for 30 mins in presence of [gamma-33P]ATP by filter binding method relative to control; how it was run: as §2
Sequence of Ephrin type-A receptor 2 (Homo sapiens) (P29317 whole entry, the tested form may be a part): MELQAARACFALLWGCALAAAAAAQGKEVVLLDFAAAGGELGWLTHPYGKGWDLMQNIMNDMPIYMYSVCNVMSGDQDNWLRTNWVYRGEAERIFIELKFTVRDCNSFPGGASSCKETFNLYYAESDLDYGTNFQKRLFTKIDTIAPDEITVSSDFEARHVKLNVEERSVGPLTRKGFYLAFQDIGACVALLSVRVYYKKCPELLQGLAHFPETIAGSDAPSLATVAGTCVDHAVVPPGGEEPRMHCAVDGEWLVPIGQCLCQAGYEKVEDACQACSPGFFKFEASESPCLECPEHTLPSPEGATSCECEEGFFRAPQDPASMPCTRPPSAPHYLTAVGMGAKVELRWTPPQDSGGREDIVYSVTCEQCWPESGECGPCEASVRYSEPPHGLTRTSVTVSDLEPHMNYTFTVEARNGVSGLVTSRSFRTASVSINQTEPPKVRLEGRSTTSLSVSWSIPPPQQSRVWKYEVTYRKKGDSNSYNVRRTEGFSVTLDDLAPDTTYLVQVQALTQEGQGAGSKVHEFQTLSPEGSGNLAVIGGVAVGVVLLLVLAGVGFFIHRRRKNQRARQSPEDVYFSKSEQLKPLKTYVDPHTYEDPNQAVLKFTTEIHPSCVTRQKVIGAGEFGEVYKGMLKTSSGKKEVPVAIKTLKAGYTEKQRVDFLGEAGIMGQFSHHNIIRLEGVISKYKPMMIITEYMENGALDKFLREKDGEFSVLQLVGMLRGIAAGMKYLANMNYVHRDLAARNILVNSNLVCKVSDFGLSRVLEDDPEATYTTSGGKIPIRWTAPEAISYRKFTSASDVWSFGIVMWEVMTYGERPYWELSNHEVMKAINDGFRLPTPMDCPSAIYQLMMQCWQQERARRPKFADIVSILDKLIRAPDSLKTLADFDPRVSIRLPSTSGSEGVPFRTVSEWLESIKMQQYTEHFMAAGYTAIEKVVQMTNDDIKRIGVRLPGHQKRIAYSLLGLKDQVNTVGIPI

[14] = target: Serine/threonine-protein kinase 26 (Homo sapiens) (UniProt Q9P289); experiment: Inhibition of recombinant human N-terminal His6-tagged MST4 (1 to 416 residues) expressed in baculovirus infected Sf21 cells assessed as remaining activity at 1 uM using MBP as substrate incubated for 30 mins in presence of [gamma-33P]ATP by filter binding method relative to control
Sequence of Serine/threonine-protein kinase 26 (Homo sapiens) (Q9P289 2-416 limits assumed): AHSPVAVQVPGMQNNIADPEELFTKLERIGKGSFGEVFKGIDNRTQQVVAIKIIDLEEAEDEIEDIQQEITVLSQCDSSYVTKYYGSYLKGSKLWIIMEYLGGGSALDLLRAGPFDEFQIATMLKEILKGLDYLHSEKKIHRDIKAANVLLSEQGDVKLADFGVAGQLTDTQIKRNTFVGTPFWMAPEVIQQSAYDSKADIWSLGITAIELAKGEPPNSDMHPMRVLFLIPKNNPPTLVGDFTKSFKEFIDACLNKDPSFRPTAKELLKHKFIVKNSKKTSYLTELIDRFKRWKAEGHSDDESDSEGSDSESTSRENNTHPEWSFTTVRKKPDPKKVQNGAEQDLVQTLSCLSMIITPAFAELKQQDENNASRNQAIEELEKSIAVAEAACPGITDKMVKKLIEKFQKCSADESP

[15] = target: Maternal embryonic leucine zipper kinase (Homo sapiens) (UniProt Q14680); experiment: Inhibition of recombinant human N-terminal GST/C-terminal His6-tagged MELK (2 to 651 residues) expressed in Escherichia coli assessed as remaining activity at 10 uM using KKLNRTLSFAEPG as substrate incubated for 30 mins in presence of [gamma-33P]ATP by filter binding method relative to control; how it was run: as §3
Sequence of Maternal embryonic leucine zipper kinase (Homo sapiens) (Q14680 whole entry, looked up, the tested form may be a part): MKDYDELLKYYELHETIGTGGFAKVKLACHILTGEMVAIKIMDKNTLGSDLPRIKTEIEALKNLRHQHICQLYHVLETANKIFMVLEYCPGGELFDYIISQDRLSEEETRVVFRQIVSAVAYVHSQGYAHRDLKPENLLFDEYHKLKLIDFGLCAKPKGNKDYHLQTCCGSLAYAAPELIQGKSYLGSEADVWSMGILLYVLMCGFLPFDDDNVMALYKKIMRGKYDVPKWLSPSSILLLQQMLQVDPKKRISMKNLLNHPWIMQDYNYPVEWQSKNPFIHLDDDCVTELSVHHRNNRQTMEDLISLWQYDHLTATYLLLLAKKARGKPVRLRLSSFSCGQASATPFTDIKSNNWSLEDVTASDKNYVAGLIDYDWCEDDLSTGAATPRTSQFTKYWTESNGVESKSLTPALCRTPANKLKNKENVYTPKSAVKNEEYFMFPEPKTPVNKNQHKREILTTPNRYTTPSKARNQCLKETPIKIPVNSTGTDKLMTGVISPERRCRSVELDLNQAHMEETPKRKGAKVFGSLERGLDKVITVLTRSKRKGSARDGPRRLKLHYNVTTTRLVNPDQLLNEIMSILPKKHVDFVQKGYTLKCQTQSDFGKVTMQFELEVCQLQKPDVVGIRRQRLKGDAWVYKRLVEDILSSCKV

COc1ccc(-c2ccc3c(N4CCOCC4)nc(N4C[C@@H](C)O[C@@H](C)C4)nc3n2)cc1CO [Ku-0063794]
Activity [1]: 78% | Activity [2]: 87% | Activity [3]: 86% | Activity [4]: 83% | Activity [5]: 96% | Activity [6]: 96% | Activity [7]: 76% | Activity [8]: 102% | Activity [9]: 93% | Activity [10]: 119% | inhibition [11]: inactive | Activity [12]: 105% | Activity [13]: 108% | Activity [14]: 87% | Activity [15]: 72%
